Assay results taken from ChEMBL document CHEMBL4513216, “Probing the Open Global Health Chemical Diversity Library for Multistage-Active Starting Points for Next-Generation Antimalarials” (ACS Infect Dis, 2020).

Assay: Toxicity liver stage against HepG2, at 10uM
Format: cell-based
Set-up: test concentration 10 uM, cell line HepG2-A16-CD81EGFP
Conditions: human, HepG2-A16-CD81EGFP cells; read-out: INHIBITION
Outline: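 Uninfected HepG2-A16-CD81EGFP cells, 3 × 10^3 per well, 1536-well, plated on prespotted compound at 10 μM final, parasite-free screening media added to match infected plates; puromycin 10 μM positive, DMSO 0.5% negative; run in parallel with 48 h PbLuc assay at 37 °C, 5% CO2; viability by CellTiter-Glo luminescence, normalized to controls.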

Structure (SMILES)	cytotoxicity at 10 µM [%]
CC1CCN(c2cc(-n3cnc(C(=O)N4CCSCC4)c3)ncn2)CC1	0.668
CC(=O)N1CC2(CCN(C(=O)c3ccc4c(c3)OCCO4)CC2)C1	-11.8
CC(=O)N1CCOCC2(CCCNC2)C1 (configuration not stated)	0.081
O=C(C1CCOCC1)N1CCO[C@H]2[C@H](OCC3CC3)CC[C@@H]21	2.61
Cc1nc(N2CCOCC2)nc2c1CCN(C(=O)C1CCCCC1)CC2	-0.152
CNc1nc2c(s1)C(c1ccc(F)cc1Cl)CC(=O)N2 (configuration not stated)	4.12
CO[C@H]1CCN(c2ncccn2)[C@H]1Cc1ccccc1	-12.9
O=C1CCOC[C@]2(CN(Cc3ccccc3)C[C@H]2c2cccc(F)c2)N1	-0.0186
COc1ccc(C2CN(c3nc(C)cc(C)n3)CCN2C(C)=O)cc1 (configuration not stated)	2.06
CCn1nc(C)c(CN(CCCN(C)C)Cc2ccccn2)c1C	1.62
NC(=O)c1ccccc1Oc1cnc(C2CCCN2)cn1 (configuration not stated)	0.288
c1ccc(-c2cc(CNCCCN3CCCCC3)c3nnnn3c2)cc1	-30.6
Cc1cc(CC(=O)N2CCc3cc(Br)sc3C2)n[nH]1	10.2
CC(Cn1cccn1)NCc1cccc(C#N)c1 (configuration not stated)	5.19
CCC(CC)(CN)NC(C)c1ccccc1 (configuration not stated)	4.02
c1cnc2nc(N3CCc4c(ncn4C4CC4)C3)ccc2n1	6.47
COCCCN(C)C(=O)c1nnn(-c2ccccc2Cl)c1C	9.38
CC(C)(C)CN(CCC#N)C(=O)c1cccc(CN2CCCC2)c1	0.234
O=C(c1cccc(F)c1)N(CCCO)S(=O)(=O)c1cccs1	3.51
CN(C1CCCCC1)S(=O)(=O)N1CCN(Cc2ccon2)CC1	6.75
O=C(Cn1ccc(-c2ccccc2)n1)N1CCN(C(=O)C2CC2)CC1	-6.58

Structure (SMILES)	cytotoxicity at 10 µM [%]
Cc1nn(C)c2ncc(NC(=O)N3CCNC(=O)C3)cc12	-5.81
CSC1(CNC(=O)c2ccn(-c3ccccc3F)n2)CCOCC1	0.243
CCCc1csc(-c2ccc(S(C)(=O)=O)cc2)n1	-2.69
COC(=O)C(C)N(Cc1cc(=O)n(C)c(=O)n1C)C1CC1 (configuration not stated)	-0.719
O=C(NCC1CC(=O)N(CCc2ccccc2)C1)c1ccon1 (configuration not stated)	-5.22
CC(C)(C)OC(=O)NCC1CCN(C(=O)c2ccccc2O)CC1	8.53
Cc1cc(NCCn2cccn2)n2ncnc2n1	-2.27
Cc1nc(C2CCCN(C(=O)c3cnc(C)s3)C2)no1 (configuration not stated)	4.31
COc1cc2c(nn1)CCN(CC(O)COc1ccc(C#N)cc1)C2 (configuration not stated)	-2.19
CCC(NC(=O)Nc1cc(F)c(OC)c(F)c1)c1noc(C)n1 (configuration not stated)	-0.177
CCC(CNS(N)(=O)=O)Oc1ccccc1F (configuration not stated)	3.01
O=C(COc1ccc2c(c1)CCC2)N1CCCC1c1ccc[nH]1 (configuration not stated)	6.54
CC(C)Oc1ccccc1CNC(=O)c1[nH]ncc1Br	17.5
COc1cc(C)c(C(C)Nc2ncc(C(N)=O)cc2Cl)cc1OC (configuration not stated)	2.76
O=C(Nc1ccccc1F)C1CSCN1C(=O)CCc1ccco1 (configuration not stated)	-4.31
Cc1cccc(S(=O)(=O)NCC(C)N2CCN(C)CC2)c1Cl (configuration not stated)	-4.52
CCN1CCN(S(=O)(=O)N2CCC(OC)CC2)[C@H]2CS(=O)(=O)C[C@H]21	-1.6
Cc1nc(CN2CCC(c3cc(N4CCCC4)ncn3)CC2)cs1	-159
CCC1CN(C(=O)c2ccc(O)c(C)c2)CCN1C(C)C (configuration not stated)	1.68
O=C(O)C1(Cc2cccc(Cl)c2)CCCN(c2ncnc3[nH]ccc23)C1 (configuration not stated)	3.63
CC(CCn1cccn1)N1CCC(n2cc(C(C)(C)N)nn2)CC1 (configuration not stated)	-4.78

Structure (SMILES)	cytotoxicity at 10 µM [%]
COCc1nc(CN2CC(Cc3ccccc3)CC2=O)no1 (configuration not stated)	-12.8
COc1nccc(N2CC[C@H](N3CCOCC3)[C@H](CCCO)C2)c1C#N	-148
COc1cc(F)c(CN2CC[C@@](O)(C3CC3)[C@H](C)C2)cc1OC	0.0489
CCCN1CCCC2(CCN(S(=O)(=O)N3CCC(OC)CC3)C2)C1=O (configuration not stated)	1.48
COCC(=O)N1CCC(Oc2cccc(C)c2)CC1	-4.25
CC(Cn1ccnc1)NCc1nncn1C1CCCCC1 (configuration not stated)	-4.54
Cc1nc[nH]c1CN1CCCC(CNC(=O)c2ccncn2)C1 (configuration not stated)	-0.334
CC(C)c1cnc(N2C[C@H](CO)C[C@H](CN3CCOCC3)C2)nc1	-7.45
CCOCCn1nc(C)cc1C(=O)N1C[C@@H](C)[C@](O)(C2CC2)C1	-3.9
Cc1cccc(CN2CCN(C(=O)[C@@H]3CSCN3C)CC2)c1	-8.56
O=C(NCCCc1ccccn1)c1cn(CCN2CCNCC2)nn1	-3.54
CCN1CCN(C[C@@H]2CN(c3ncc(Cl)cc3Cl)C[C@@H]2CO)CC1	-6
COc1ccc(NC(=O)CCN2CC=C(c3cnn(C)c3)CC2)cc1Cl	6.64
O=c1[nH]c(NC2CCCC2)nc2nccc(-c3ccco3)c12	0.74
Cc1ccc(N2CCN(C(=O)COc3ncccn3)CC2)nn1	-0.233
Cc1ccsc1C(CNC(=O)c1cc(=O)c2ccccc2[nH]1)N(C)C (configuration not stated)	-2.89
COc1ccc(OCc2nc(C(=O)N3CC[C@H](O)[C@@H](O)C3)co2)cc1	-5.42
CC(C)Oc1ccc(CNC(=O)CCN2C(=O)CCC2=O)cc1F	-7.27
CC(C)c1noc(C(C)N2CCN(CCCN3CCCC3=O)CC2)n1 (configuration not stated)	-14.3
Cc1cc(CNc2ccccc2Cl)no1	-7.77
CCN(CC)C(=O)Cn1ccc2cc(NC(C)=O)ccc21	-10.2

Structure (SMILES)	cytotoxicity at 10 µM [%]
Cc1noc(C)c1C(=O)NCC(c1ccsc1)N(C)C (configuration not stated)	-14.2
CC(O)CN1CCC(CNCc2cccc(C(=O)N(C)C)c2)CC1 (configuration not stated)	-12.8
Cc1cc(C)n(CC2CN(Cc3noc(C4CC4)n3)CCO2)n1 (configuration not stated)	2.79
Cn1cnnc1C1CCCN(C(=O)COc2ccccc2Cl)C1 (configuration not stated)	-14.2
Cc1cc(CN(C)C(=O)NC2CCC(O)CC2)no1 (configuration not stated)	-0.252
Cc1cc(CN(C)C(=O)NC2CCCC2)no1	-5.85
O=C(Nc1ccccn1)N(CCO)Cc1ccsc1	2.12
Cc1ccc(-c2ncc(C(=O)NCCS(N)(=O)=O)s2)c(C)c1	-10.7
O=C(CCCOc1ccc(F)cc1)N1CCCC(n2cccn2)C1 (configuration not stated)	4.23
C[C@@H]1CN(Cc2ccccn2)C[C@]12CCN(Cc1cccnc1)C2=O	-4.54
c1cncc(O[C@H]2CC[C@H]3[C@H]2OCCN3C2CCCC2)c1	-6.05
O=c1ccc2c(n1Cc1ccncc1)CCN(Cc1ccoc1)CC2	-149
Cc1cccc(C(=O)N2C[C@@H]3CCN(C(C)C)C[C@@H]3C2)c1	-2.16
Cn1cccc1C(=O)NCc1cn2c(n1)CN(Cc1ccccn1)CC2	-115
CCS(=O)(=O)N1C[C@@H]2CN(Cc3ccco3)CCO[C@@H]2C1	-122
Cc1cnc(C(=O)N2CCC3(CCN(Cc4ccccn4)C3=O)C2)cn1 (configuration not stated)	-140
CCCN1C[C@@H]2CC[C@H]1CN(Cc1cccc(O)c1)C2	-122
Cn1cc(-n2cc3nc(N4CCOCC4)[nH]cc-3c2=O)cn1	7.36
CS(=O)(=O)CCC(=O)N1C[C@H]2CC[C@@H](C1)N(Cc1ccccc1)C2=O	-0.0119
